Columns and labels:
PC3 cells = experiment: Cell proliferation assay in 2D monolayer culture; assay type: cell-based, human
Outline: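 PC3 cells were grown in RPMI 1640 with 10% FBS and antibiotics, seeded at 1×10^4 cells/well, attached for 24 h, then dosed in 2.5% FBS-RPMI 1640. Single doses of 50, 100 and 200 μM were read at 72 h; daily 50 μM dosing ran for 4 days. Readout was WST-1 for 1 h with absorbance at 450 nm, versus untreated cells, plus live/dead imaging. n = 3, one-way ANOVA.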

[1] = pH 7.4
[2] = property table of leuprolide acetate; no matrix and reference not given; cited from earlier work
PC3 spheroids = experiment: Anti-tumor response in 3D spheroid culture model; assay type: cell-based, human; conditions: PC3 3D spheroids, 50 μM, 7 days, n = 3
Outline: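 PC3 cells were suspended at 2000 cells/mL in 10% FBS-RPMI 1640 with 1% (v/v) Matrigel, plated in ultra-low-attachment wells, centrifuged at 1500 rpm for 10 min and grown at 37 °C, 5% CO2. After 4 days of spheroid formation, test compound was added once at final 50 μM in 2.5% FBS-RPMI. Spheroid area was imaged over 7 days and expressed as fold of day-0 area. n = 3.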

[3] = property table of leuprolide acetate; no reference given; cited from earlier work

## CCCCCCCCCCCCCCCCCC(=O)O [SA, stearic acid]
PC3 cells; PC3, one-time treatment, 50, 100, 200 μM, 72 h incubation, WST-1
  Cell survival / cell growth after one-time treatment: significantly inhibited cell growth

## Leuprolide–stearic acid nanoparticle [LSN]
[1]
  Change of particle size, short-time stability in PBS: no significant difference

## Leuprolide–lauric acid nanoparticle [LLN]
[1]
  Change of particle size, short-time stability in PBS: slight increase in the particle size

## CCNC(=O)[C@@H]1CCCN1C(=O)[C@H](CCCNC(=N)N)NC(=O)[C@H](CC(C)C)NC(=O)[C@@H](CC(C)C)NC(=O)[C@H](Cc1ccc(O)cc1)NC(=O)[C@H](CO)NC(=O)[C@H](Cc1c[nH]c2ccccc12)NC(=O)[C@H](Cc1c[nH]cn1)NC(=O)[C@@H]1CCC(=O)N1 [LEU, Leuprolide]
[2]
  Half-life: 3 h
PC3 cells; PC3, treatment repeated daily at 50 µM for 4 days, WST-1, n = 3
  Anti-proliferative effect (% of control): 8.9%
PC3 spheroids
  Spheroid growth (spheroid area/volume), one-time treatment: expansion of spheroid volume
[3]
  Physiological charge: +1

## Leuprolide–palmitic acid nanoparticle [LPN]
[1]
  Change of particle size, short-time stability in PBS: no significant difference
